Published values from different studies.
Lines come from different studies, so protocols differ.
Organism: Pseudomonas aeruginosa

Structure (SMILES)	test	system	conditions	endpoint	value
CC(C)CC1NC(=O)C(C(=O)NC(C(=O)NC2C(=O)N3C2SC(C)(C)C3C(=O)O)c2ccccc2)=C1O (stereo not shown)	microbial growth, well diffusion	PAO1	200 µM	inhibition zone	11.7 mm
CCn1cc(C(=O)O)c(=O)c2cc(F)c(N3CCNCC3)cc21	microbial killing, broth dilution	ATCC9027		MBC	2 µM
COc1c(C)c(OC)c(C(=O)/C=C/c2ccccc2)c(OC)c1C	microbial killing, broth dilution	ATCC27853		MBC	> 5000 µg/mL
O=c1cccccc1S	microbial growth, broth dilution	ATCC27853		MIC80	> 71.4 µM
CCCC(=O)Oc1c(C)c(O)c(C(=O)/C=C/c2ccccc2)c(OC)c1C	microbial killing, broth dilution	ATCC27853		MBC	> 5000 µg/mL
CC(C)Oc1c(NC(=O)c2ccc(NC(=O)[C@H](CC(N)=O)NC(=O)c3cccc(NC(=O)c4ccc(C#N)cc4)c3)cc2)ccc(C(=O)Nc2ccc(C(=O)O)cc2)c1O	microbial growth	PA14		MIC	> 64 µg/mL
O=c1[nH]cc(F)c(=O)[nH]1	microbial killing, broth dilution		48 h	MBC	8 µg/mL
O=C(Sc1cccccc1=O)c1cccc(C(F)(F)F)c1	microbial growth, broth dilution	ATCC27853		MIC80	> 71.4 µM
COc1c(C)c(OC(=O)c2ccc(C)cc2)c(C)c(O)c1C(=O)/C=C/c1ccccc1	microbial killing, broth dilution	ATCC27853		MBC	> 5000 µg/mL
COc1cc(C=Cc2cc(-c3ccc(N(C)C)cc3)nc(O)n2)ccc1O	microbial growth, disc diffusion	ATCC27853	500 µg/mL	inhibition zone	7.67 mm
O=C(Sc1cccccc1=O)c1ccccc1C(F)(F)F	microbial growth, broth dilution	ATCC27853		MIC80	> 71.4 µM
CCCCCCCCCCCCCC(O)CC(O)CO (stereo not shown)	microbial growth, broth dilution	ATCC27853		IC50	> 200 µg/mL
CC(C)COc1c(NC(=O)c2ccc(NC(=O)[C@H](CC(N)=O)NC(=O)c3ccc(NC(=O)c4ccc(C#N)cc4)cc3)cc2)ccc(C(=O)Nc2ccc(C(=O)O)cc2)c1O	microbial growth	PA14		MIC	> 64 µg/mL
CC1(C)S[C@@H]2[C@H](NC(=O)[C@H](N)c3ccc(O)cc3)C(=O)N2[C@H]1C(=O)O	microbial growth, disc diffusion	ATCC27853	250 µg/mL	inhibition zone	9.38 mm
CC(C)Oc1c(NC(=O)c2ccc(NC(=O)[C@H](CC(N)=O)NC(=O)c3ccc(CCNC(=O)c4ccc(C#N)cc4)cc3)cc2)ccc(C(=O)Nc2ccc(C(=O)O)cc2)c1O	microbial growth	PA14		MIC	> 64 µg/mL
COc1c(C)c(OS(=O)(=O)c2ccc3ccccc3c2)c(C)c(OS(=O)(=O)c2ccc3ccccc3c2)c1C(=O)/C=C/c1ccccc1	microbial growth, well diffusion	ATCC27853	5 µg/mL	inhibition zone	14 mm
CC1(C)SC2C(NC(=O)C(NC(=O)C3=C(O)C(Cc4ccsc4)NC3=O)c3ccccc3)C(=O)N2C1C(=O)O (stereo not shown)	microbial growth, well diffusion	PAO1	200 µM	inhibition zone	11 mm

Structure (SMILES)	test	system	conditions	endpoint	value
COc1c(C)c(OS(=O)(=O)c2ccc3ccccc3c2)c(C)c(O)c1C(=O)/C=C/c1ccccc1	microbial killing, broth dilution	ATCC27853		MBC	> 5000 µg/mL
CC[C@H]1OC(=O)[C@H](C)[C@@H](O[C@H]2C[C@@](C)(OC)[C@@H](O)[C@H](C)O2)[C@H](C)[C@@H](O[C@@H]2O[C@H](C)C[C@H](N(C)C)[C@H]2O)[C@](C)(O)C[C@@H](C)/C(=N\OCOCCOC)[C@H](C)[C@@H](O)[C@]1(C)O	microbial growth, disc diffusion	ATCC9721	20000 µg/mL, 24 h	inhibition zone	19 mm
CC(C)Oc1c(NC(=O)c2ccc(NC(=O)[C@H](CC(N)=O)NC(=O)c3ccc(NC(=O)c4ccccc4)cc3)cc2)ccc(C(=O)Nc2ccc(C(=O)O)cc2)c1O	microbial growth	PA14		MIC	> 64 µg/mL
CCCCCCCCCC(=O)Oc1c(C)c(O)c(C(=O)/C=C/c2ccccc2)c(OC)c1C	microbial killing, broth dilution	ATCC27853		MBC	> 5000 µg/mL
CC1(C)S[C@@H]2[C@H](NC(=O)[C@H](N)c3ccccc3)C(=O)N2[C@H]1C(=O)O	microbial growth, well diffusion	PAO1	200 µM	inhibition zone	8 mm
COc1cc(C=CC(=O)CC(c2ccc([N+](=O)[O-])cc2)n2ccnc2)ccc1O (stereo not shown)	microbial growth, disc diffusion	ATCC27853	250 µg/mL	inhibition zone	6 mm
CC(C)Oc1c(NC(=O)c2ccc(NC(=O)[C@H](CC(N)=O)NC(=O)c3ccc(NC(=O)c4ccc(C#N)c(Cl)c4)cc3)cc2)ccc(C(=O)Nc2ccc(C(=O)O)cc2)c1O	microbial growth	PA14		MIC	> 64 µg/mL
CC1(C)SC2C(NC(=O)C(NC(=O)C3=C(O)C4(CC4)NC3=O)c3ccccc3)C(=O)N2C1C(=O)O (stereo not shown)	microbial growth, well diffusion	PAO1	200 µM	inhibition zone	12 mm
COc1cc(C=Cc2cc(-c3ccccc3)nc(O)n2)ccc1O	microbial growth, disc diffusion	ATCC27853	250 µg/mL	inhibition zone	6 mm
COc1c(C)c(O)c(C)c(O)c1C(=O)/C=C/c1ccccc1	microbial killing, broth dilution	ATCC27853		MBC	> 5000 µg/mL
CC(C)c1ccc(O)c(=O)cc1	microbial growth, broth dilution	ATCC27853		MIC80	> 71.4 µM
COc1cc(C=CC(=O)CC(c2ccc(N(C)C)cc2)n2ccnc2)ccc1O (stereo not shown)	microbial growth, disc diffusion	ATCC27853	500 µg/mL	inhibition zone	23.3 mm
O=c1cccccc1SSc1cccccc1=O	microbial growth, broth dilution	ATCC27853		MIC80	> 71.4 µM
CCCCCCCC(=O)Oc1c(C)c(O)c(C(=O)/C=C/c2ccccc2)c(OC)c1C	microbial killing, broth dilution	ATCC27853		MBC	> 5000 µg/mL
Cc1cc(N)c2ccccc2[n+]1CCCCCCCCCC[n+]1c(C)cc(N)c2ccccc21	microbial growth, disc diffusion		50 µg/disc	inhibition zone	0 mm
O=C(Sc1cccccc1=O)c1ccc(C(F)(F)F)cc1	microbial growth, broth dilution	ATCC27853		MIC80	> 71.4 µM
C=CCCCCCCCCCCCC(O)CC(O)CO (stereo not shown)	microbial growth, broth dilution	ATCC27853		IC50	> 200 µg/mL
